b-catenin transl = modulators of beta-catenin nuclear translocation; HeLa beta-catenin nuclear translocation, immunofluorescence imaging; nuclear translocation activity, % at 5 µM; actives 0.3% (n = 190,000); AID 1665;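 active = nuclear translocation activity above 50% at 5 µM, with a well cell count of 50 or more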;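 also: per-cell ratio of nuclear to cytoplasmic median beta-catenin stain intensity; plate controls were DMSO negative control for no effect and GSK-3 inhibitor IX positive control for full effect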
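Read-out: Nuclear/cytoplasmic beta-catenin signal ratio, % activation | Assay system: Human HeLa cell line | Times: 24 h compound exposure at 37°C, 5% CO2 | Signal: Fluorescence imaging of beta-catenin antibody stain plus DAPI | Dosing: 5 µM primary, 0.02–20 µM confirmation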
Ba/F3 V617F tox = reduce viability of Ba/F3 cells dependent on JAK2V617F. Ba/F3 EpoR-JAK2V617F viability, ATP luminescence. inhibition, % at 5.6 µM. actives 1.1% (n = 220,000);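 active = inhibition above the campaign mean plus 3 SD over all tested compounds, cut at about 24% in these data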;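 also: cytokine-independent growth of Ba/F3 cells driven by EpoR plus mutant JAK2; 0% = DMSO-treated cells and 100% = JAK inhibitor I control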
BaF3 parental = parental Ba/F3 viability inhibition as JAK2V617F counter-screen; CellTiter-Glo ATP luminescence; actives 1.1% (n = 220,000); AID 1486; inhibition, % at 5.6 µM;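 active = inhibition above a per-campaign cutoff, the mean inhibition of all tested compounds plus 3 SD, cut at about 27% in these data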;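 also: 0% = DMSO wells and 100% = JAK Inhibitor I control wells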
MT stabilizer = microtubule stabilization, imaging screen. actives 0.83% (n = 200,000). % tubulin-high responders, % at 10 µM. AID 2205. HeLa tubulin immunostaining HCS, 24 h; share of cells brighter than vehicle mean+2SD;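 active = plate Z-score above 3 for both tubulin-high and condensed-nucleus cell shares, with cell loss under 80%, at 10 µM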;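 also: anti alpha tubulin signal scored within the nucleus-defined area of each cell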
KLF5 inhibitor = suppresses KLF5 promoter-driven expression; AID 1700; actives 0.23% (n = 290,000); DLD-1 KLF5 promoter-luciferase reporter, luminescence; inhibition, % at 5 µM;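 active = inhibition above a per-plate limit of that plate's mean compound inhibition plus 3 SD, cut at about 60% in these data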;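 also: 0% = DMSO wells and 100% = LY294002 at 200 µM; higher means less KLF5 promoter-driven luciferase light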
IEC-6 cytotox = IEC-6 cytotoxicity, counter-screen for KLF5 inhibitors | luminescence viability | inhibition, % at 5 µM | AID 1825 | actives 0.78% (n = 290,000); in the data active = inhibition above about 22%;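 also: 0% = plate median of test compound wells and 100% = cytotoxic reference compound wells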
Active calls of the source: *; . = no result given. A selection: hits, their analogues and other compounds. The true share with any hit is near 2.1%.

SMILES	b-catenin transl	Ba/F3 V617F tox	BaF3 parental	MT stabilizer	KLF5 inhibitor	IEC-6 cytotox
N#CC1=C(N)Oc2cc(N)ccc2C1C1CCCCC1 (configuration not stated)	.	-3	4	46*	-34	2
Cc1nc([N+](=O)[O-])cn1-c1nc2ccccn2c1[N+](=O)[O-]	-2	-2	-4	.	-4	-4
COc1ccccc1NC(=O)Cn1nc(-c2ccncc2)nc1SCC(=O)NC1CCCC1	-1	-4	7	11*	1	-6
Cn1c(=O)c(C(=O)c2ccccc2)nc2ccccc21	-2	5	5	2	-22	1
COc1cc(C(=O)Nc2nc(C)c(Cc3ccc4c(c3)OCO4)s2)cc(OC)c1OC	16	82*	74*	15*	-7	16
Cc1ccc(CN2C3=NCCCN3c3ccccc32)cc1	-5	7	12	2	1	2
N=c1c2c(n(Cc3cccc(Cl)c3)c3c1CCC3)CCCC2	-1	72*	61*	2	28	6
COc1cc(NC(=S)NC(=O)c2c(OC)cccc2OC)ccc1NC(=O)c1cccs1	1	0	4	21*	0	1
COc1nn(-c2nc(-c3ccccc3)cc(C(F)(F)F)n2)cc1[N+](=O)[O-]	-2	-3	8	2	-27	-2
S=C(NCCc1ccccc1)NCCN1CCOCC1	.	.	.	.	-39	5
CC1(C)[C@H]2CC[C@]1(C)[C@@H](OC(=O)C[N+]1(C)CCOCC1)C2	1	-6	-1	.	2	-4
COc1ccc(Nc2nc(-c3c(C)nc4ncccn34)cs2)cc1	56*	83*	83*	14*	84*	86*
Cc1cc(C)c2c(=O)c(C#N)coc2c1	0	1	-4	.	0	0
COc1ccc(C(=O)N2CCCc3ccccc32)cc1OC	.	.	.	.	-25	-2
COc1cc(S(=O)(=O)n2nc(C)cc2C)c(OC)cc1Cl	-17	2	6	3	-26	-7
COc1ccc(NC(=O)Cn2c(C)cc(=O)c3ccccc32)cc1	-2	1	6	3	-22	2
C=CCOc1c(Cl)cc(C2NC(=O)NC(C)=C2C(=O)OC)cc1Cl (configuration not stated)	0	-2	3	23*	-24	4
O=C(c1nn2c(C(F)(F)F)cc(-c3ccco3)nc2c1Br)N1CCCc2ccccc21	-1	-1	0	63*	-3	-1
Cn1cc(C(=O)c2ccc(Cl)cc2)cc1-c1nc2ccccc2n1C	0	-2	47*	1	-11	2
Cc1c(N=C2N=C(NC(=O)Nc3ccc(Cl)cc3)c3ccccc32)c(=O)n(-c2ccccc2)n1C	0	2	8	5	-6	4
Cc1ccc(C2C(C#N)=C(N)Oc3cc(N)ccc32)cc1 (configuration not stated)	.	.	.	.	-43	-4
CN(c1ccccc1)S(=O)(=O)c1ccc(C(=O)N2CCCC(C(F)(F)F)C2)cc1 (configuration not stated)	.	.	.	.	-23	-8
Cc1nn2c(COc3ccc(NC(=O)c4ccccc4Cl)cc3)nnc2c2ccccc12	-1	3	11	18*	9	3
O=C(c1cn(-c2ccccc2)nc1-c1ccccc1)N1CCN(c2ccccn2)CC1	-4	0	7	36*	-24	1
COC(=O)c1ccc(COC(=O)c2cccn2C)o1	.	.	.	.	-36	-4
SMILES	b-catenin transl	Ba/F3 V617F tox	BaF3 parental	MT stabilizer	KLF5 inhibitor	IEC-6 cytotox
N=c1ccn(Cc2cccc(Cl)c2)cc1	2	88*	66*	4	6	5
Cc1cc(C)c2c(=O)[nH]c(SCC(=O)N3CCCCC3)nc2n1	-6	37*	37*	2	7	5
COc1ccc(CNS(=O)(=O)c2ccc3c(c2)N(C)CCO3)cc1	.	.	.	.	-41	-2
Cn1cnc([N+](=O)[O-])c1NC(C)(C)C	.	2	9	2	-34	-1
Cc1cc(C(=O)Cn2nnc3ccccc3c2=O)c(C)n1-c1ccccc1F	-2	46*	52*	1	-26	-2
Cc1ccc(N/C(N)=N/c2nc(CSc3nnc(C)s3)cc(=O)[nH]2)c(C)c1	20	-1	4	12*	-29	9
Cc1ccc(-n2c(CCC(=O)O)ccc2-c2cccs2)cc1C	0	0	55*	3	5	-2
CCn1c(CCNC(=O)c2cccs2)nnc1SCC(=O)Nc1ccc(Cl)cc1	4	0	4	2	20	1

Screens from PubChem BioAssay.
